Experimental findings from PMC3148296 (Molecular pharmaceutics, 2011) are described below.

For series [1], the system named is 4T1 cells (αvβ3 positive). Kind of series: In vitro photosensitizing. Format: cell-based, Mouse. Particulars: 4T1, 2 h incubation, 665 nm light 0-2 J/cm2, MTT 48 h later. An outline of the steps:
(§1)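 Cells kept at 37°C in 5% CO₂ in medium with 10% FBS (4T1: RPMI-1640; A431: DMEM high glucose). Plated at 3000 cells/well and allowed to attach for 3 h. Test compound added at variable concentrations for 2 h in the dark, then replaced with drug-free medium. Irradiated with a 665 nm dye laser at 3.2 mW/cm². After 48 h in the dark: MTT for 4 h, DMSO, A570. Survival given as % of dark control; mean of 3 experiments, 6 wells each, SD.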

Series [2] concerns 4T1 tumors. Nature of the series: In vivo photosensitizing. Further details: species or system BALB/c mice. Particulars: 10 mice/group. An outline of the steps:
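BALB/c mice received 1 × 10⁶ 4T1 cells s.c. in 50 μL PBS at the right shoulder. Treatment began at a mean tumor volume of 62.5 mm³ (50–70). Test compound given i.v. Unanesthetized, restrained mice were irradiated at 665 nm (1 cm² spot, 135 J/cm², 75 mW/cm²). Mice were checked daily for regrowth; volume = (L × W²)/2; mice euthanized at 400 mm³.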

The subject of series [3] is U87 cells. Nature of the series: In vitro cell uptake by flow cytometry. The class given is cell-based, Human.
Series [4] has as its system A431 cells (αvβ3 negative). Kind of series: In vitro photosensitizing. Format: cell-based, Human. The following applies: A431, 2 h incubation, 665 nm light 0-2 J/cm2, MTT 48 h later. Summed up: as §1
Series [5] relates to 4T1 cells. Nature of the series: In vitro cell uptake by flow cytometry. Format: cell-based, Mouse. Particulars: 4T1, 2 h post incubation.
A short description of series [6]: Solubility in solvents. Format: physicochemical.
The mark [7] stands for this setting: 0.25 μmol/kg, light at 24 h post injection.

Consider “3-devinyl-3-{1′-(hexyloxy)ethyl}pyropheophorbide-a–cyclo(RGDfK) conjugate [conjugate 7]”, for which the “in vitro PDT efficacy among HPPH and conjugates 7, 8, 10” value in series [1] is listed as “most effective”. The “tumor cure at day 60” value in series [2] (setting [7]) was “did not produce any cures”. Moreover, the “mice tumor-free on day 60” value in series [2] (light at 2 h post injection, Figure 7A) was 8/10. For the same substance, in series [3] (U87, 400 nM and 800 nM, 2 h and 4 h post-incubation, flow cytometry), the “cell uptake among conjugates 7, 8 and 10” value was “highest uptake”. Moreover, the “cell uptake at 4 h versus 2 h incubation” value in series [3] (U87, Figure S10) was “significantly more at 4h”. In addition, in series [4], the “in vitro phototoxicity compared to HPPH” value is listed as “less effective”. The “cell uptake compared with HPPH” value in series [5] is “comparable”.
“HPPH–cyclo(RGDfK) conjugate [conjugate 8]”: in series [6], the “dissolution in common polar solvents” value is reported as “unsuccessful” and the “solubility in DMSO” value is “partly soluble”.
In the case of “3-(1′-hexyloxyethyl)-3-devinylpyropheophorbide-a [HPPH]”, the “tumor cure at day 60” value in series [2] (setting [7]) is reported as “did not produce any cures”; in series [2] (0.47 μmol/kg, light at 4 h post injection), “no cures”. In addition, in series [2] (light at 24 h post injection, Figure 7B), the “mice tumor-free on day 60” value is 4/10.
